Test results: ChEMBL document CHEMBL1255380, “Small molecule-mediated disruption of Wnt-dependent signaling in tissue regeneration and cancer” (Nat Chem Biol, 2009)
One block for each compound: values may come before it. The source made the active and inactive calls. The calls are words filed in the database; no cut-off is given here.

How the values were obtained:
[1] = target: T1, Protein-serine O-palmitoleoyltransferase porcupine (Mus musculus) (UniProt Q9JJJ7); experiment: Increase in porcn levels in mouse L cell expressing Wnt and STF; assay type: cell-based
T1 sequence (whole entry): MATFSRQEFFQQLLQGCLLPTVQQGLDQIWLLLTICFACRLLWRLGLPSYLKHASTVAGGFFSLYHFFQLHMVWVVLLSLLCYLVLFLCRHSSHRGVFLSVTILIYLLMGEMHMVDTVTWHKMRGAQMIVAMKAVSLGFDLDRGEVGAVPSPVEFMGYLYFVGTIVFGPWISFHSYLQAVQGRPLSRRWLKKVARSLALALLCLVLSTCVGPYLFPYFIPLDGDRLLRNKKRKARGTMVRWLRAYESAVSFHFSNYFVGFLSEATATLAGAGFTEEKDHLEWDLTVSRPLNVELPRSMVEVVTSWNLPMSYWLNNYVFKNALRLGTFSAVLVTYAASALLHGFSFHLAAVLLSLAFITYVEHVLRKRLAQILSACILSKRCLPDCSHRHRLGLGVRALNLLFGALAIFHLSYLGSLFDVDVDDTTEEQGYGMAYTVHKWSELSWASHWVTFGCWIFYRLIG

[2] = target: Protein Wnt-3a (Homo sapiens) (UniProt P56704); experiment: Inhibition of palmitoylation of Wnt3A expressed in mouse L cell by detergent solubility fractionation assessed as [3H]palmitate incorporation at 2.5 uM by autoradiography method; assay type: cell-based
Sequence of Protein Wnt-3a (Homo sapiens) (P56704 whole entry, the tested form may be a part): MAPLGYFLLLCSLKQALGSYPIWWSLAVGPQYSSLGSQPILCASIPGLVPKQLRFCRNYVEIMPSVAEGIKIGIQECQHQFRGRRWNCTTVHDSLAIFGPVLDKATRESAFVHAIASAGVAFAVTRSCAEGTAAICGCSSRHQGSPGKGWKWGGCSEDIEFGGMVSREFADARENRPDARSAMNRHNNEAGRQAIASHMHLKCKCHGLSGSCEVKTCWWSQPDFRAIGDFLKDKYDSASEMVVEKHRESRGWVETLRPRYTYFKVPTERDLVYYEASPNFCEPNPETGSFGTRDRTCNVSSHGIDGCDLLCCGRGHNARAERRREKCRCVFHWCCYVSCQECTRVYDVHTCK

[3] = Inhibition of Notch pathway in mouse L cells at 2.5 uM
[4] = target: Protein Wnt-3a (Homo sapiens) (UniProt P56704); experiment: Inhibition of lipidation of Wnt3A expressed in mouse L cell at 2 uM by detergent solubility fractionation assay; assay type: cell-based
[5] = target: T1, Protein-serine O-palmitoleoyltransferase porcupine (Mus musculus); experiment: Effect on porcn Endoplasmic reticulum localization in mouse L cell expressing Wnt and STF; assay type: cell-based
[6] = target: T2, Protein-serine O-palmitoleoyltransferase porcupine (Homo sapiens) (UniProt Q9H237); experiment: Displacement of IWP-PB from porcn in HEK293 lysate by Western blot analysis
T2 sequence (whole entry): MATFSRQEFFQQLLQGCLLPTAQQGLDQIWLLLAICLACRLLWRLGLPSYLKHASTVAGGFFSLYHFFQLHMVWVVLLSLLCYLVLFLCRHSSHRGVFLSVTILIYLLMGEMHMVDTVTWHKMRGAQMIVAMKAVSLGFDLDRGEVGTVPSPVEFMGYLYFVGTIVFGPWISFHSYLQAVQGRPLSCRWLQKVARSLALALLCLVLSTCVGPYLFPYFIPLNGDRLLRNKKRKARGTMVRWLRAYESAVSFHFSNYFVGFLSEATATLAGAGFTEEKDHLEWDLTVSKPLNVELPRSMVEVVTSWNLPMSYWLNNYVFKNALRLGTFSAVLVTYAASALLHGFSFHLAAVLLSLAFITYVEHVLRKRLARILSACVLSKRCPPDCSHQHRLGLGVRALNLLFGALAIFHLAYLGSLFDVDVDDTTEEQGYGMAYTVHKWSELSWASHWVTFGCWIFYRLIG

[7] = Inhibition of Wnt3A/[…] pathway activity in mouse L cell expressing Wnt3a assessed as inhibition of […] accumulation at 5 uM after 24 hrs by Western blot analysis; assay type: cell-based
[8] = target: Membrane-bound glycerophospholipid O-acyltransferase 2 (Mus musculus) (UniProt Q8R3I2); experiment: Inhibition of MBOAT2 mediated Wnt3a pathway activity in mouse L cell expressing Wnt3a assessed as decreased firefly luciferase reporter expression at 0.25 uM to 1 uM; assay type: cell-based
Sequence of Membrane-bound glycerophospholipid O-acyltransferase 2 (Mus musculus) (Q8R3I2 whole entry): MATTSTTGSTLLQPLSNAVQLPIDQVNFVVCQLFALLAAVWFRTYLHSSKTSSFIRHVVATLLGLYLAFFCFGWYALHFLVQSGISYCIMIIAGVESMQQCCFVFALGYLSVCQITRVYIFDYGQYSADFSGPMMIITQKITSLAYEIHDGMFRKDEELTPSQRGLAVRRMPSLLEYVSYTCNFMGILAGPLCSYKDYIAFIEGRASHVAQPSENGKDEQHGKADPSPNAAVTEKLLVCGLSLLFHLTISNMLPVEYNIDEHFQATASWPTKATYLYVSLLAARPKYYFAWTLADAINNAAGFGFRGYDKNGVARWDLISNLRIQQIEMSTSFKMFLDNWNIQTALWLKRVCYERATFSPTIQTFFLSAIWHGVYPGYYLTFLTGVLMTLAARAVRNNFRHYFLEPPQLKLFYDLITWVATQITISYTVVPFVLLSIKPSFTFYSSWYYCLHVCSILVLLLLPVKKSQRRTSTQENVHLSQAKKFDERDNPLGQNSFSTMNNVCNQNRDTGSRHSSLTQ

[9] = target: Protein Wnt-3a (Homo sapiens) (UniProt P56704); experiment: Inhibition of Wnt3A secretion in mouse L cell expressing Wnt3a overexpressing Evi assessed as decreased Gaussia luciferase reporter expression at 0.25 uM to 1 uM; assay type: cell-based
Outline: (§1)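 Wnt secretion test: L-cells transiently transfected with Wnt-Gaussia luciferase fusion construct, incubated with compounds immediately after transfection, GL activity measured 48 hrs later.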

Danio rerio = species on record: Danio rerio; experiment: Inhibition of caudal fin regeneration after mechanical resection in zebrafish at 10 uM after 7 days; assay type: functional, organism-based
Outline: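 Zebrafish 3-6 months old anaesthetized in 0.02% Tricaine; half of caudal fin resected with razor blade; kept at 28°C in tank water with 10μM compound or DMSO; water and compound replenished daily over assay period.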

[10] = target: Protein Wnt-3a (Homo sapiens) (UniProt P56704); experiment: Inhibition of Wnt3A secretion in mouse L cell expressing Wnt3a overexpressing porcn assessed as decreased Gaussia luciferase reporter expression at 0.25 uM to 1 uM; assay type: cell-based; outline: as §1
[11] = target: T1, Protein-serine O-palmitoleoyltransferase porcupine (Mus musculus); experiment: Inhibition of porcn-mediated Wnt5A palmitoylation in mouse L cell expressing Wnt5A and STF by detergent solubility fractionation assessed as [3H]palmitate incorporation at 2 uM by autoradiography method; assay type: cell-based
[12] = target: Protein-cysteine N-palmitoyltransferase HHAT (Mus musculus) (UniProt Q8BMT9); experiment: Inhibition of HHAT mediated Wnt pathway activity in mouse L cell expressing Wnt3a assessed as decreased firefly luciferase reporter expression at 0.25 uM to 1 uM; assay type: cell-based
Sequence of Protein-cysteine N-palmitoyltransferase HHAT (Mus musculus) (Q8BMT9 whole entry): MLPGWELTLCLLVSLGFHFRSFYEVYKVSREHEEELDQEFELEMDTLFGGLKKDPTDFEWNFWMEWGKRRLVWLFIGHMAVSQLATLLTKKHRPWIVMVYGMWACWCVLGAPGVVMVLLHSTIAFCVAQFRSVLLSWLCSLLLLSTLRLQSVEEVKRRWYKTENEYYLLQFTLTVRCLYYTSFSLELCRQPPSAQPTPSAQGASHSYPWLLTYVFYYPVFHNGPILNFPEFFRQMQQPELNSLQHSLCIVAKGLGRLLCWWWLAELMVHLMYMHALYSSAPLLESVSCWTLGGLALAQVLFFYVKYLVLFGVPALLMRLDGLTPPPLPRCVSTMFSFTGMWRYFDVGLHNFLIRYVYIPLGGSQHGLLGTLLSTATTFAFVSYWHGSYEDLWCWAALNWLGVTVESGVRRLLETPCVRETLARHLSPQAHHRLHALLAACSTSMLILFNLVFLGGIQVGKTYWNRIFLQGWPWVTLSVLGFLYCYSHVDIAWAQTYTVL

[13] = target: Protein Wnt-3a (Homo sapiens) (UniProt P56704); experiment: Inhibition of Wnt3A activity in mouse L cell expressing Wnt3A and STF and overexpressing porcn assessed as decreased firefly luciferase reporter expression at 0.25 uM to 1 uM; assay type: cell-based
[14] = target: Protein Wnt-3a (Homo sapiens) (UniProt P56704); experiment: Inhibition of Wnt3A activity in mouse L cell expressing Wnt3A and STF and overexpressing Evi assessed as decreased firefly luciferase reporter expression at 0.25 uM to 1 uM; assay type: cell-based
[15] = Inhibition of Wnt3A/[…] pathway activity in mouse L cell expressing Wnt3a assessed as decrease in phosphorylated Dvl2 level at 5 uM after 24 hrs by Western blot analysis; assay type: cell-based
[16] = target: Protein Wnt-3a (Mus musculus) (UniProt P27467); experiment: Inhibition of Wnt3A lipidation in mouse L cell expressing Wnt3a and overexpressing porcn at 2 uM by detergent solubility fractionation assay; assay type: cell-based
Sequence of Protein Wnt-3a (Mus musculus) (P27467 whole entry): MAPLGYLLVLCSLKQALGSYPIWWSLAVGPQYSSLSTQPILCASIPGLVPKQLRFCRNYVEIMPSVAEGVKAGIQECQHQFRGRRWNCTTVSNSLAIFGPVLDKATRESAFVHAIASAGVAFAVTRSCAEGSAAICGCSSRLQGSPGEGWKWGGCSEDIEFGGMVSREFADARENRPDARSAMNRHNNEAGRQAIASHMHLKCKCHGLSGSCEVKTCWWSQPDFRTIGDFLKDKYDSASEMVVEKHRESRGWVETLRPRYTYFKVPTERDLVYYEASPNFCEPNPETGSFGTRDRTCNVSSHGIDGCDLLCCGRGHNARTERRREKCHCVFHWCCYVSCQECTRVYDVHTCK

[17] = target: T2, Protein-serine O-palmitoleoyltransferase porcupine (Homo sapiens); experiment: Inhibition of porcn-mediated Shh palmitoylation in human DLD1 lysate by detergent solubility fractionation assessed as [3H]palmitate incorporation at 2.5 uM by autoradiography method
[18] = target: Membrane-bound glycerophospholipid O-acyltransferase 1 (Mus musculus) (UniProt Q8BH98); experiment: Inhibition of MBOAT1 mediated Wnt3a pathway activity in mouse L cell expressing Wnt3a assessed as decreased firefly luciferase reporter expression at 0.25 uM to 1 uM; assay type: cell-based
Sequence of Membrane-bound glycerophospholipid O-acyltransferase 1 (Mus musculus) (Q8BH98 whole entry): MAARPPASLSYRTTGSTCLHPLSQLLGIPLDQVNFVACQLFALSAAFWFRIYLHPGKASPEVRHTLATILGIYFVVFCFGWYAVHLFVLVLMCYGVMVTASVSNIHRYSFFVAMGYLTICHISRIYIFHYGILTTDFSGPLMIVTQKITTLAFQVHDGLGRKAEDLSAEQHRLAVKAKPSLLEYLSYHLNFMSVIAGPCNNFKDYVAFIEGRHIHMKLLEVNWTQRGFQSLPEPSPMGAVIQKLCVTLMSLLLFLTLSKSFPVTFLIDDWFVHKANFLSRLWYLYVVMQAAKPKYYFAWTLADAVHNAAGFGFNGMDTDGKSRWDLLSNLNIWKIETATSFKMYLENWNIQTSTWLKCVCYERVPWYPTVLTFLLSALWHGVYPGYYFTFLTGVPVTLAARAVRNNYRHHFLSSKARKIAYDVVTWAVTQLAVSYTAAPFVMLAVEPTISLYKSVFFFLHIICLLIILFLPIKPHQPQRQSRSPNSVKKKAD

[19] = target: Lysophospholipid acyltransferase 5 (Mus musculus) (UniProt Q91V01); experiment: Inhibition of MBOAT5 mediated Wnt3a pathway activity in mouse L cell expressing Wnt3a assessed as decreased firefly luciferase reporter expression at 0.25 uM to 1 uM; assay type: cell-based
Sequence of Lysophospholipid acyltransferase 5 (Mus musculus) (Q91V01 whole entry): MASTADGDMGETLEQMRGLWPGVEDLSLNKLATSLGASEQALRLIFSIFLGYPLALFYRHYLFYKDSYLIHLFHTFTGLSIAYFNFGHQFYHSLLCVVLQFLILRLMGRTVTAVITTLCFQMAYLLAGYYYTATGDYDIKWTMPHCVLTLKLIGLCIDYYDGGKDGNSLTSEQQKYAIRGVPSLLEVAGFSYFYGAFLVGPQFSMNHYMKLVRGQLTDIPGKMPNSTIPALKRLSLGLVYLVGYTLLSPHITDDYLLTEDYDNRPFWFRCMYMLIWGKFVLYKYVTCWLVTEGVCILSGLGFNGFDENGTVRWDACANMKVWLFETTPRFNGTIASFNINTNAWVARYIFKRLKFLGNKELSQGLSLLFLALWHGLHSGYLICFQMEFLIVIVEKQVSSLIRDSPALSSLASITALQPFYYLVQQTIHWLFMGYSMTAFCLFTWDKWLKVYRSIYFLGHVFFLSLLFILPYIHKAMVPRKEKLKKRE

[20] = Inhibition of Wnt3A/[…] pathway activity in mouse L cell expressing Wnt3a assessed as decrease in phosphorylated Lrp6 level at 5 uM after 24 hrs by Western blot analysis; assay type: cell-based
[21] = target: Membrane-bound ghrelin O-acyltransferase MBOAT4 (Mus musculus) (UniProt P0C7A3); experiment: Inhibition of GOAT mediated Wnt3a pathway activity in mouse L cell expressing Wnt3a assessed as decreased firefly luciferase reporter expression at 0.25 uM to 1 uM; assay type: cell-based
Sequence of Membrane-bound ghrelin O-acyltransferase MBOAT4 (Mus musculus) (P0C7A3 whole entry): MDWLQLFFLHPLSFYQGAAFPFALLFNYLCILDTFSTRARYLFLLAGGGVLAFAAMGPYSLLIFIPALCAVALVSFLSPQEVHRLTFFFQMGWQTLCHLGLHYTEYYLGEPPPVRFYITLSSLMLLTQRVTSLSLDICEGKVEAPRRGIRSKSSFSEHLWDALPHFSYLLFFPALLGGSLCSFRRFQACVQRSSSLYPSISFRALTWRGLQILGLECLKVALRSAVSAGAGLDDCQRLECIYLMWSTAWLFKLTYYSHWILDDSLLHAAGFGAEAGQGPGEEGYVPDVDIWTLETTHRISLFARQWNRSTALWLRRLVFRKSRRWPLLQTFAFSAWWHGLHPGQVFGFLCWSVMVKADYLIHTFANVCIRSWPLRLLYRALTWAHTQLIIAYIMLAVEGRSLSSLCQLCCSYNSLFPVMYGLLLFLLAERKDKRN

[22] = target: Sterol O-acyltransferase 1 (Mus musculus) (UniProt Q61263); experiment: Inhibition of ACAT mediated Wnt3a pathway activity in mouse L cell expressing Wnt3a assessed as decreased firefly luciferase reporter expression at 0.25 uM to 1 uM; assay type: cell-based
Sequence of Sterol O-acyltransferase 1 (Mus musculus) (Q61263 whole entry): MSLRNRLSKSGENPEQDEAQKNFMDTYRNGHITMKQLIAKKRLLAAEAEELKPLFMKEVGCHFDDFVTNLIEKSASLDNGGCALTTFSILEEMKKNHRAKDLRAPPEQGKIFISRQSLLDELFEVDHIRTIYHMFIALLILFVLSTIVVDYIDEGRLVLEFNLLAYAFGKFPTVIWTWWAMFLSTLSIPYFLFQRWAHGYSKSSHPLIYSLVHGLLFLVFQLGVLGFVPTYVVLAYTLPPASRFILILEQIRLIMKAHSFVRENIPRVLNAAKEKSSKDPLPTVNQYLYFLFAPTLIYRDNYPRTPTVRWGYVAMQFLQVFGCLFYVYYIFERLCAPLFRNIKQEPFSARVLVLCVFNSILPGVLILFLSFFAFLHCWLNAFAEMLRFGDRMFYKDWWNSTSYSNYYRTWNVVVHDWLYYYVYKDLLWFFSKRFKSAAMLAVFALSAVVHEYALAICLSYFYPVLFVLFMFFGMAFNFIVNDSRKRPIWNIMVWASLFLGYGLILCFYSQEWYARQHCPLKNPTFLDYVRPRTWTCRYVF

[23] = target: Protein Wnt-3a (Mus musculus) (UniProt P27467); experiment: Inhibition of Wnt3A palmitoylation in mouse L cell expressing Wnt3a and overexpressing porcn by detergent solubility fractionation assessed as [3H]palmitate incorporation at 2.5 uM by autoradiography method
Axin-2 (Homo sapiens) [24] = target: Axin-2 (Homo sapiens) (UniProt Q9Y2T1); experiment: Induction of Axin2 accumulation in human DLD1 cells by Western blot analysis; assay type: cell-based; settings: DLD-1
Sequence of Axin-2 (Homo sapiens) (Q9Y2T1 whole entry): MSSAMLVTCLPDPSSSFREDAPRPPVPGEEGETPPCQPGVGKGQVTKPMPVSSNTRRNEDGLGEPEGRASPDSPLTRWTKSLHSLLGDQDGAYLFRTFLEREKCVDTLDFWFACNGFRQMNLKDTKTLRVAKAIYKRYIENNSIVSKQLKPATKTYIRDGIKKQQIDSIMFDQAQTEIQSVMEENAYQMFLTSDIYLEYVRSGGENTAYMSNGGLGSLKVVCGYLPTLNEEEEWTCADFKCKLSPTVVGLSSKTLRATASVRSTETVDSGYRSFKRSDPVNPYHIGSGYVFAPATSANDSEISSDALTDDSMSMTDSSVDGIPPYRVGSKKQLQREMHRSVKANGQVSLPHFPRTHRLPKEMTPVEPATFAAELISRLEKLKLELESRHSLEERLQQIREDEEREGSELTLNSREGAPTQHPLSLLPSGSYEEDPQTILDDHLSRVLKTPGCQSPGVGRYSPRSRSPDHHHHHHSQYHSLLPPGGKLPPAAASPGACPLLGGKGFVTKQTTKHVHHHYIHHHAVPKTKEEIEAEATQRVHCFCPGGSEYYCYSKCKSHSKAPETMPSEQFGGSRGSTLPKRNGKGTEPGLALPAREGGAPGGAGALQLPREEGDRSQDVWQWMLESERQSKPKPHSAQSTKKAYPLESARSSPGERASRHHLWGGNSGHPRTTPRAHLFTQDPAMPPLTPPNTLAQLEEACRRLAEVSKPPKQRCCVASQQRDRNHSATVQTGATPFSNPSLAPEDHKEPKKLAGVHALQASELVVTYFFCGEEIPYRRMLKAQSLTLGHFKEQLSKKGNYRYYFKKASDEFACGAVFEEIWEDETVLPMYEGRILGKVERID
Outline: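 DLD-1 cells exposed to IWR compound at 10μM for a 48 hr assay period; protein levels assessed by Western blot of cell lysates.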

DLD-1 [25] = experiment: Decrease in beta-[…] accumulation in human DLD1 cells expressing in APC mutant; assay type: functional, cell-based
[26] = Inhibition of Wnt3A/[…] pathway activity in mouse L cell expressing Wnt3a assessed as decrease in phosphorylated Lrp6 level at 10 uM after 24 hrs by Western blot analysis; assay type: cell-based
[27] = Inhibition of Wnt3A/[…] pathway activity in mouse L cell expressing Wnt3a assessed as decrease in phosphorylated Dvl2 level at 10 uM after 24 hrs by Western blot analysis; assay type: cell-based
[28] = Inhibition of Wnt/beta-[…] pathway activity in mouse L cell expressing Wnt and STF assessed as decreased firefly luciferase reporter expression; assay type: cell-based
[29] = Inhibition of Wnt2/beta-[…] pathway activity in mouse L cell expressing Wnt2 and STF assessed as decreased firefly luciferase reporter expression; assay type: cell-based
[30] = Inhibition of Wnt3A/[…] pathway activity in mouse L cell expressing Wnt3A and STF assessed as decreased firefly luciferase reporter expression; assay type: cell-based
Outline: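 L-Wnt-STF cells (mouse L-cells stably carrying SuperTopFlash firefly luciferase reporter, control reporter and Wnt3A expression construct), ~5K per well; compounds added 24 hrs after seeding; luciferase activities read 24 hrs later; IC50s calculated from these dose-dependent assays.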

[31] = Inhibition of Wnt1/beta-[…] pathway activity in mouse L cell expressing Wnt1 and STF assessed as decreased firefly luciferase reporter expression; assay type: cell-based
[32] = Inhibition of Wnt3A/[…] pathway activity in mouse L cell expressing Wnt3a assessed as inhibition of […] accumulation at 10 uM after 24 hrs by Western blot analysis; assay type: cell-based
Axin-2 (Homo sapiens) [33] = target: Axin-2 (Homo sapiens) (UniProt Q9Y2T1); experiment: Induction of Axin2 stabilization in human DLD1 cells assessed as inhibition of Wnt/beta-[…] pathway; assay type: cell-based; settings: DLD-1
L929 = experiment: Decrease in beta-[…] accumulation in APC-deficient mouse L cell; assay type: functional, cell-based
L [34] = experiment: Effect on proteasome in mouse L cell expressing Wnt assessed as accumulation of Axin1 by Western blot analysis
Outline: (§2)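 L-Wnt-STF cells (L-cells stably carrying Wnt3A, STF firefly luciferase reporter and control reporter) treated with IWR (10μM) or IWP (5μM) compounds, with or without cycloheximide (100μM), over 48 hrs; lysates probed by Western blot.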

Cos1 = experiment: Effect on Axin2 subcellular redistribution in african green monkey Cos1 cells by immunostaining method; assay type: cell-based; settings: Chlorocebus aethiops
DLD-1 [35] = experiment: Inhibition of Axin2 protein degradation in human DLD1 cells by Western blot analysis; assay type: functional, cell-based
Outline: (§3)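 DLD-1 cells treated over a 48 hr assay period with IWR compound (10μM), with or without cycloheximide (100μM); Axin2 protein assessed by Western blot.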

[36] = target: Protein Wnt (Danio rerio) (UniProt Q6IYD9); settings: 10 uM
Sequence of Protein Wnt (Danio rerio) (Q6IYD9 as listed by the source): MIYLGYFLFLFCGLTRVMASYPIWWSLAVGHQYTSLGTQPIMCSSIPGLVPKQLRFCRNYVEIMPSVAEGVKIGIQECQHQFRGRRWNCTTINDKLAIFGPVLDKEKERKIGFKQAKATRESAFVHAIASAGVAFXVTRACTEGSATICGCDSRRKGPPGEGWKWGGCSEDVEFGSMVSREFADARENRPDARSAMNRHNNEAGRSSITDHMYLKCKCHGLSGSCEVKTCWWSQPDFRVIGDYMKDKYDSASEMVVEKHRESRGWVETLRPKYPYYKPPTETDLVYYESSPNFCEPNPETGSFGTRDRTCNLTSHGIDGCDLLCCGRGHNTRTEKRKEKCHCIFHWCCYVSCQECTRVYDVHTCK

DLD-1 [37] = experiment: Inhibition of Axin2 protein degradation in human DLD1 cells by Western blot analysis in presence of 100 uM cyclohexamide; assay type: functional, cell-based; outline: as §3
L [38] = experiment: Effect on proteasome in mouse L cell expressing Wnt assessed as accumulation of beta-[…] by Western blot analysis; outline: as §2
HEK293 = experiment: Effect on interaction between Axin1-GFP and PP2A in HEK293 cell lysate at 10 uM by Western blot analysis; assay type: cell-based; settings: Homo sapiens

Activity [1]: Active
inhibition [2]: Active
inhibition [4]: Active
Activity [5]: inactive
inhibition [6]: Active
inhibition [8]: inactive
inhibition [9]: inactive
inhibition [10]: inactive
inhibition [11]: Active
inhibition [12]: inactive
inhibition [13]: inactive
inhibition [14]: inactive
inhibition [16]: Active
inhibition [17]: inactive
inhibition [18]: inactive
inhibition [19]: inactive
inhibition [21]: inactive
inhibition [22]: inactive
inhibition [23]: inactive
SMILES: Cc1ccc2nc(NC(=O)CSc3nc4c(c(=O)n3-c3ccccc3)SCC4)sc2c1
inhibition [3]: inactive
inhibition [7]: Active
inhibition (Danio rerio): inactive
inhibition [15]: Active
inhibition [20]: Active

Activity (Axin-2 (Homo sapiens) [24]): Active
IC50 [28]: 0.23 µM
SMILES: Cc1ccnc2c(NC(=O)c3ccc(N4C(=O)[C@@H]5[C@H](C4=O)[C@@H]4C=C[C@H]5C4)cc3)cccc12
inhibition (Danio rerio): Active
inhibition (DLD-1 [25]): Active
inhibition [26]: inactive
inhibition [27]: inactive
inhibition [29]: Active
inhibition [30]: Active
inhibition [31]: Active
inhibition [32]: Active

Activity (Axin-2 (Homo sapiens) [33]): Active
Activity (L [34]): inactive
Activity (Axin-2 (Homo sapiens) [24]): Active
inhibition [36]: Active
Activity (L [38]): inactive
SMILES: O=C(Nc1cccc2cccnc12)c1ccc(N2C(=O)[C@@H]3[C@H](C2=O)[C@@H]2C=C[C@H]3C2)cc1
inhibition (L929): Active
Activity (Cos1): inactive
inhibition (DLD-1 [35]): Active
inhibition (Danio rerio): Active
inhibition (DLD-1 [25]): Active
inhibition [26]: inactive
inhibition [27]: inactive
inhibition [29]: Active
inhibition [30]: Active
inhibition [31]: Active
inhibition (DLD-1 [37]): inactive
inhibition [32]: Active
Activity (HEK293): inactive
